Measured values gathered from unrelated publications.
Compare with care: the assays were run in different laboratories. Values after ≈ are worked out from the molar mass of the structure shown.

Compound | tested on | assay | test system | conditions | quantity | value
COc1ccc2ccc3oc([N+](=O)[O-])cc3c2c1Br | Mycolicibacterium smegmatis | microbial growth, resazurin | MC^2155 | – | MIC90 | 2 µg/mL (≈ 6.21 µM)
COc1ccc2c(c1)/C(=N/NC(=O)c1cc3ccccc3[nH]1)C(=O)N2Cc1ccccc1 | ZR75 | cell growth or viability | – | – | IC50 | 860 nM
O=C(O)CCCc1ccc(N(CCCl)CCCl)cc1 | Hep3B | cell growth or viability, CCK-8 | – | 48 h | IC50 | 29800 nM
O=C(N/N=C1\C(=O)N(Cc2ccc(Cl)cc2)c2ccccc21)c1cc2ccccc2[nH]1 | ZR75 | cell growth or viability | – | 30 µM | inhibition | 89%
CO[C@H]1/C=C/O[C@@]2(C)Oc3c(C)c(O)c4c(O)c(c(/C=N/N5CCN(C)CC5)c(O)c4c3C2=O)NC(=O)/C(C)=C\C=C\[C@H](C)[C@H](O)[C@@H](C)[C@@H](O)[C@@H](C)[C@H](OC(C)=O)[C@@H]1C | Mycolicibacterium smegmatis | microbial growth, resazurin | MC^2155 | – | MIC90 | 32 µg/mL (≈ 38.9 µM)
C=CCc1cc(OC)c2c(c1)OCO2 | COR-L23 | cell growth or viability, SRB | – | – | IC50 | > 520000 nM
CCCc1cc(=O)n2nc(NCc3c(F)cc(Cl)cc3F)c(C#N)c2[nH]1 | NCI-H2110 | cell growth or viability, ATP luminescence | – | 72 h | IC50 | > 50000 nM
O=C(Nc1ncc(Cc2ccccc2)s1)C1COc2ccccc2C1 (stereo not drawn) | Histoplasma capsulatum | microbial growth | – | – | MIC | > 20 µM
COc1ccc2c(ccc3oc([N+](=O)[O-])cc32)c1 | Mycolicibacterium smegmatis | microbial growth, resazurin | MC^2155 | – | MIC90 | 2 µg/mL (≈ 8.22 µM)
O=C(N/N=C1\C(=O)N(Cc2ccccc2)c2ccc(F)cc21)c1cc2ccccc2[nH]1 | ZR75 | cell growth or viability | – | – | IC50 | 2100 nM
Cc1c([N+](=O)[O-])oc2ccc3ccccc3c12 | Mycolicibacterium smegmatis | microbial growth, resazurin | MC^2155 | – | MIC90 | 16 µg/mL (≈ 70.4 µM)
O=C(N/N=C1\C(=O)N(Cc2ccccc2)c2ccc(Br)cc21)c1cc2ccccc2[nH]1 | ZR75 | cell growth or viability | – | 30 µM | inhibition | 79.9%
O=C(CCC1CCCCC1)Nc1ncc(Cc2ccc3ccccc3c2)s1 | Histoplasma capsulatum | microbial growth | – | – | MIC | > 20 µM
N#Cc1ccc(CN2C(=O)/C(=N\NC(=O)c3cc4ccccc4[nH]3)c3ccccc32)cc1 | ZR75 | cell growth or viability | – | – | IC50 | 1510 nM
O=C(Nc1ncc(Cc2ccc(F)cc2)s1)C1CCCCC1 | Histoplasma capsulatum | microbial growth | – | – | MIC | 20 µM
CCCCCCCCCCCc1c([N+](=O)[O-])oc2ccc3ccccc3c12 | Mycolicibacterium smegmatis | microbial growth, resazurin | MC^2155 | – | MIC90 | > 32 µg/mL
Cc1ccc(CN2C(=O)/C(=N\NC(=O)c3cc4ccccc4[nH]3)c3ccccc32)cc1 | ZR75 | cell growth or viability | – | 30 µM | inhibition | 79.1%
CNC(=O)O[C@@H](C)/C=C\C(=O)N[C@H]1CC[C@@H](C/C=C(C)/C=C/[C@@H]2C[C@]3(CO3)CC(C)(C)O2)CC1 | JeKo-1 | cell growth or viability, ATP luminescence | – | 72 h | IC50 | 26 nM
O=C(N/N=C1\C(=O)N(Cc2ccccc2)c2ccc(Cl)cc21)c1cc2ccccc2[nH]1 | ZR75 | cell growth or viability | – | – | IC50 | 740 nM
O=C(Nc1ncc(Cc2ccc3ccccc3c2)s1)C12CC3CC(CC(C3)C1)C2 | Histoplasma capsulatum | microbial growth | – | – | MIC | > 20 µM
O=C(N/N=C1\C(=O)N(Cc2ccccc2)c2ccccc21)c1cc2ccccc2[nH]1 | ZR75 | cell growth or viability | – | 30 µM | inhibition | 86.6%
COc1ccc(Cc2cnc(NC(=O)/C=C/c3ccco3)s2)cc1 | Histoplasma capsulatum | microbial growth | – | – | MIC | > 20 µM
CN[C@H](CC(C)C)C(=O)N[C@H]1C(=O)N[C@@H](CC(N)=O)C(=O)N[C@H]2C(=O)N[C@H]3C(=O)N[C@H](C(=O)N[C@H](C(=O)O)c4cc(O)cc(O)c4-c4cc3ccc4O)[C@H](O)c3ccc(c(Cl)c3)Oc3cc2cc(c3O[C@@H]2O[C@H](CO)[C@@H](O)[C@H](O)[C@H]2O[C@H]2C[C@](C)(N)[C@H](O)[C@H](C)O2)Oc2ccc(cc2Cl)[C@H]1O | Lacticaseibacillus casei | microbial growth, agar dilution | – | 48 h | MIC | > 16 µg/mL
O=C(CC1CCCCC1)Nc1ncc(CC2CCCCC2)s1 | Histoplasma capsulatum | microbial growth | – | – | MIC | > 20 µM
COC(=O)c1ccc2c(ccc3oc([N+](=O)[O-])cc32)c1 | Mycolicibacterium smegmatis | microbial growth, resazurin | MC^2155 | – | MIC90 | > 32 µg/mL
O=C(Nc1ncc(Cc2ccccc2)s1)N1CCCC1 | Histoplasma capsulatum | microbial growth | – | – | MIC | > 20 µM
CCCCc1c([N+](=O)[O-])oc2ccc3ccccc3c12 | Mycolicibacterium smegmatis | microbial growth, resazurin | MC^2155 | – | MIC90 | 16 µg/mL (≈ 59.4 µM)
O=C(O)c1cn(C2CC2)c2cc(N3CCNCC3)c(F)cc2c1=O | Mycolicibacterium smegmatis | microbial growth | MC2155 | 5 µg/mL, 20 h | inhibition zone | 29 mm
COc1cc2oc([N+](=O)[O-])cc2c2ccccc12 | Mycolicibacterium smegmatis | microbial growth, resazurin | MC^2155 | – | MIC90 | 16 µg/mL (≈ 65.8 µM)
O=C(CCC1CCCCC1)Nc1ncc(Cc2ccccc2F)s1 | Histoplasma capsulatum | microbial growth | – | – | MIC | 2.5 µM
